Results from ChEMBL document CHEMBL3414560, “Discovery of 4-(dihydropyridinon-3-yl)amino-5-methylthieno[2,3-d]pyrimidine derivatives as potent Mnk inhibitors: synthesis, structure-activity relationship analysis and biological evaluation” (Eur J Med Chem, 2015).
Active and inactive are the calls of the source. No cut-off for these calls is given here.

Assays:
MV4-11 [1] = test: Reduction in cyclin D1 expression in human MV4-11 cells at 20 uM after 24 hrs by Western blotting method; type: functional, cell-based
Outline: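 MV-4-11 AML cells grown in RPMI-1640 with 10% FBS, treated 24 h at the stated concentration against a DMSO diluent control. Lysates probed by Western blot for cyclin D1, with β-actin as loading control and HRP-conjugated anti-mouse/anti-rabbit IgG secondaries.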

MV4-11 [2] = test: Induction of apoptosis in human MV4-11 cells assessed as early apoptotic cells level at 20 uM after 24 hrs by FITC annexin-V/PI staining based flow cytometry (reference value: 3.02%); type: functional
Outline: (§1)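 MV-4-11 cells seeded at 8 × 10^4, overnight at 37 °C, 5% CO2, then treated 24 h (DMSO diluent control); pellets collected (300 × g, 5 min), stained with FITC annexin V/PI kit and analysed by flow cytometry within 1 h; apoptotic = annexin V+/PI− plus annexin V+/PI+ cells.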

[3] = molecular target: RAC-alpha serine/threonine-protein kinase (Homo sapiens) (UniProt P31749); test: Inhibition of PKBalpha (unknown origin) assessed as reduction in kinase activity at 10 uM using ATP
Chain of RAC-alpha serine/threonine-protein kinase (Homo sapiens) (P31749 whole entry): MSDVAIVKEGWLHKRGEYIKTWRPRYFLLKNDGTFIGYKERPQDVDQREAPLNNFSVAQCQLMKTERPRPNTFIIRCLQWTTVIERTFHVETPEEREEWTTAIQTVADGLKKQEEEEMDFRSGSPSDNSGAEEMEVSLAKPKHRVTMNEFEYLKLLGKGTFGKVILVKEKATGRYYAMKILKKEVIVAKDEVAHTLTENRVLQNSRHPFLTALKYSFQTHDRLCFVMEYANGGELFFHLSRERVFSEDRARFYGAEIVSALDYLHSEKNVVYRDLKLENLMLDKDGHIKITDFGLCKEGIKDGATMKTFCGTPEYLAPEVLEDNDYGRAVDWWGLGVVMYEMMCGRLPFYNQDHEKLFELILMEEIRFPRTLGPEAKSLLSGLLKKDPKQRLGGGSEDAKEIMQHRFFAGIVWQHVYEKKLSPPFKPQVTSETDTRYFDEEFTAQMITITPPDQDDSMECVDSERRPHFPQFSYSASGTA

[4] = molecular target: Receptor-type tyrosine-protein kinase FLT3 (Homo sapiens) (UniProt P36888); test: Inhibition of FLT3 (unknown origin) assessed as reduction in kinase activity at 10 uM using ATP
Chain of Receptor-type tyrosine-protein kinase FLT3 (Homo sapiens) (P36888 whole entry): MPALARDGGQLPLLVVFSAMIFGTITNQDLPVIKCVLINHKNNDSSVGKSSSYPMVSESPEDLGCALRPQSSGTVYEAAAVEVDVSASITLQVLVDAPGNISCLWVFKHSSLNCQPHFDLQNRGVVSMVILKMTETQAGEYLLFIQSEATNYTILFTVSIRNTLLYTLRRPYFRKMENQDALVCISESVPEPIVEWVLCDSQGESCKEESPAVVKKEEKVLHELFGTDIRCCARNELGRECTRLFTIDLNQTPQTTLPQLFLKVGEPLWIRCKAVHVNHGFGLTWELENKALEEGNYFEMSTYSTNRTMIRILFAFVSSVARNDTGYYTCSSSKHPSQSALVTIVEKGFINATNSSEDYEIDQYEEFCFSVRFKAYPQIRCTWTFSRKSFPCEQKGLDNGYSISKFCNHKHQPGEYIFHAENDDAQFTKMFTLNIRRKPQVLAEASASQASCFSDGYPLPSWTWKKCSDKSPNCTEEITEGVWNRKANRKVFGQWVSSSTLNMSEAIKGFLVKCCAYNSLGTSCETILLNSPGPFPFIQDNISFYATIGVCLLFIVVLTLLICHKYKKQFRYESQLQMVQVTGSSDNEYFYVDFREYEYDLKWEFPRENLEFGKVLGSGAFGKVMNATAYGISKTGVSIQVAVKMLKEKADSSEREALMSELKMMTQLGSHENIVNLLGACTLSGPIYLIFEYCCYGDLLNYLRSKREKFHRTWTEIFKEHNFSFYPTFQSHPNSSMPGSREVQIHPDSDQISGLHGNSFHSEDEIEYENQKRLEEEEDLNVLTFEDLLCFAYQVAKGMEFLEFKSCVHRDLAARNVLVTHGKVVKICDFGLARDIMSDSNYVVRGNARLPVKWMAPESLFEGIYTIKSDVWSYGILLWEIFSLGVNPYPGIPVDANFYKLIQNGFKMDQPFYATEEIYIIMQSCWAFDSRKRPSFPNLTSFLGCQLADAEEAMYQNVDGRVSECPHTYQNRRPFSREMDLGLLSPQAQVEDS

[5] = molecular target: Mitogen-activated protein kinase 1 (Homo sapiens) (UniProt P28482); test: Inhibition of MAPK1 (unknown origin) assessed as reduction in kinase activity at 10 uM using ATP
Chain of Mitogen-activated protein kinase 1 (Homo sapiens) (P28482 whole entry): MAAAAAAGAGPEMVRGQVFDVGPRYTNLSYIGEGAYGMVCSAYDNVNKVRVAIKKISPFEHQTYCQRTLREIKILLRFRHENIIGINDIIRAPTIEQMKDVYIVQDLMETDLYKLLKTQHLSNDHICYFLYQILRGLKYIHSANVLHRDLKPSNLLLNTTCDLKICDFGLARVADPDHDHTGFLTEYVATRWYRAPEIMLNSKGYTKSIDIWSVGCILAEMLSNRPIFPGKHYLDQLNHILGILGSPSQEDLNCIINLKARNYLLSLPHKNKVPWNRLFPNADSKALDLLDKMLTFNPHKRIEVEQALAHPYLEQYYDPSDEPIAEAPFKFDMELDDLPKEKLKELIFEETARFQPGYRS

[6] = molecular target: Serine/threonine-protein kinase mTOR (Homo sapiens) (UniProt P42345); test: Inhibition of mTOR (unknown origin) assessed as reduction in kinase activity at 10 uM using ATP
[7] = molecular target: Mitogen-activated protein kinase 14 (Homo sapiens) (UniProt Q16539); test: Inhibition of SAPK2a (unknown origin) assessed as reduction in kinase activity at 10 uM using ATP
Chain of Mitogen-activated protein kinase 14 (Homo sapiens) (Q16539 whole entry): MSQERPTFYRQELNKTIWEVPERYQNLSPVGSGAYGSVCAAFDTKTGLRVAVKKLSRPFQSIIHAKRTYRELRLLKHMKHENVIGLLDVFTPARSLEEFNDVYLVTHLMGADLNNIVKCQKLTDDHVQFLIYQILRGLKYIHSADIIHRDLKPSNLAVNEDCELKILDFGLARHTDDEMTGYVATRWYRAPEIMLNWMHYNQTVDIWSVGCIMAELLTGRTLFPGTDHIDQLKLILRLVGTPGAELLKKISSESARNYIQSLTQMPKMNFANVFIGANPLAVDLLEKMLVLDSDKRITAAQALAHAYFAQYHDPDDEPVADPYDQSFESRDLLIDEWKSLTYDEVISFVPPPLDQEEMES

MV4-11 [8] = test: Induction of apoptosis in human MV4-11 cells assessed as necrotic cells level at 20 uM after 24 hrs by FITC annexin-V/PI staining based flow cytometry (reference value: 0.1%); type: functional; outline: as §1
MV4-11 [9] = test: Induction of apoptosis in human MV4-11 cells at 20 uM after 24 hrs by FITC annexin-V/PI staining based flow cytometry; type: functional; outline: as §1
MV4-11 [10] = test: Induction of cell cycle arrest in human MV4-11 cells assessed as accumulation at G2/M phase at 20 uM after 24 hrs by FITC propidium iodide staining based flow cytometry (reference value: 17.5%); type: functional
MV4-11 [11] = test: Induction of apoptosis in human MV4-11 cells assessed as late apoptotic cells level at 20 uM after 24 hrs by FITC annexin-V/PI staining based flow cytometry (reference value: 5.4%); type: functional; outline: as §1
MV4-11 [12] = test: Induction of apoptosis in human MV4-11 cells assessed as induction of PARP cleavage expression at 20 uM after 24 hrs by Western blotting method; type: functional, cell-based
Outline: (§2)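 MV-4-11 cells in RPMI-1640 with 10% FBS, exposed 24 h (DMSO diluent control); Western blot probing Mnk1, eIF4E, p-eIF4E Ser209, Bcl-2, Mcl-1, cyclin D1, PARP, cleaved PARP; β-actin as loading control; HRP-conjugated anti-mouse/anti-rabbit IgG secondaries.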

Homo sapiens = species: Homo sapiens; test: Inhibition of PI3K (unknown origin) assessed as reduction in kinase activity at 10 uM using ATP
MV4-11 [13] = test: Induction of cell cycle arrest in human MV4-11 cells assessed as accumulation at subG1 phase at 20 uM after 24 hrs by FITC propidium iodide staining based flow cytometry (reference value: 7.7%); type: functional
MV4-11 [14] = test: Effect on total eIF4E protein level in human MV4-11 cells at 20 uM after 24 hrs by Western blotting method; type: functional, cell-based; outline: as §2
MV4-11 [15] = test: Induction of apoptosis in human MV4-11 cells assessed as reduction in Mcl1 expression at 20 uM after 24 hrs by Western blotting method; type: functional, cell-based; outline: as §2
[16] = molecular target: CDK9/cyclin T1 (Homo sapiens) (UniProt O60563+P50750); test: Inhibition of CDK9/cyclinT1 (unknown origin) assessed as reduction in kinase activity at 10 uM using ATP; type: protein-complex assay
MV4-11 [17] = test: Induction of caspase-3/7 activation in human MV4-11 cells at 20 uM after 24 hrs; type: functional, cell-based
Outline: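 MV-4-11 cells treated 24 h, DMSO diluent as control; caspase-3/7 activity measured with Apo-ONE homogeneous caspase-3/7 kit per manufacturer, read on plate reader; expressed as relative activity.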

MV4-11 [18] = test: Induction of cell cycle arrest in human MV4-11 cells assessed as accumulation at G1 phase at 20 uM after 24 hrs by FITC propidium iodide staining based flow cytometry (reference value: 58.1%); type: functional
MV4-11 [19] = test: Induction of apoptosis in human MV4-11 cells assessed as viable cells level at 20 uM after 24 hrs by FITC annexin-V/PI staining based flow cytometry (reference value: 91.49%); type: functional; outline: as §1
[20] = molecular target: CDK2/Cyclin A2 (Homo sapiens) (UniProt P24941+P20248); test: Inhibition of CDK2/cyclinA (unknown origin) assessed as reduction in kinase activity at 10 uM using ATP; type: protein-complex assay
[21] = molecular target: T1, MAP kinase-interacting serine/threonine-protein kinase 1 (Homo sapiens, UniProt Q9BUB5); test: Inhibition of Mnk1 (unknown origin) pre-incubated for 10 mins before eIF4E peptide substrate addition by ADP-Glo kinase assay
Target sequence in this assay (Q9BUB5 whole entry): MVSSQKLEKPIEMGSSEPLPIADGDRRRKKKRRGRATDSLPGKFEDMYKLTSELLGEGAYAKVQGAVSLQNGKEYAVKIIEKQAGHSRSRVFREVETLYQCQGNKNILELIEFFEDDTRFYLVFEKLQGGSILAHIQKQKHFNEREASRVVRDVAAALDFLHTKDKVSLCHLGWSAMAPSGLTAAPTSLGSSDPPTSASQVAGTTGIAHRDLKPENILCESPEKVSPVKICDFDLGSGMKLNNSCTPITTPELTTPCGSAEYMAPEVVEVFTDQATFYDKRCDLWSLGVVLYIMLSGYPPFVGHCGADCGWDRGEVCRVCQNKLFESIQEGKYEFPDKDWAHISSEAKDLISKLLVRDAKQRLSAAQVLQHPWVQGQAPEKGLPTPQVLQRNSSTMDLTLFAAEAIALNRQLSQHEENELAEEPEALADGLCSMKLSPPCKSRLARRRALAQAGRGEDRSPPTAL

[22] = molecular target: Serine/threonine-protein kinase pim-1 (Homo sapiens) (UniProt P11309); test: Inhibition of PIM1 (unknown origin) assessed as reduction in kinase activity at 10 uM using ATP
Chain of Serine/threonine-protein kinase pim-1 (Homo sapiens) (P11309 whole entry, looked up): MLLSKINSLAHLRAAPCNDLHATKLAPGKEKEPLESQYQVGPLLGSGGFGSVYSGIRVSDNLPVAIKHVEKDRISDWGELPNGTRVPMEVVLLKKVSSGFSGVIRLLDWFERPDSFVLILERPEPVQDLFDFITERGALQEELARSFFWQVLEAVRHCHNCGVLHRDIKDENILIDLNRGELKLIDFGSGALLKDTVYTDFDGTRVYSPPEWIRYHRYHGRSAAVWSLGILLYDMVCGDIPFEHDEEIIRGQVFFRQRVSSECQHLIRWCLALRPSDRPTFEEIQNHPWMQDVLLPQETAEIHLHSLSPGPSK

MV4-11 [23] = test: Effect on total Mnk1 protein level in human MV4-11 cells at 20 uM after 24 hrs by Western blotting method; type: functional, cell-based; outline: as §2
[24] = molecular target: MAP kinase-interacting serine/threonine-protein kinase 2 (Homo sapiens, UniProt Q9HBH9); test: Inhibition of Mnk2 (unknown origin) pre-incubated for 10 mins before eIF4E peptide substrate addition by ADP-Glo kinase assay
Chain of MAP kinase-interacting serine/threonine-protein kinase 2 (Q9HBH9 whole entry): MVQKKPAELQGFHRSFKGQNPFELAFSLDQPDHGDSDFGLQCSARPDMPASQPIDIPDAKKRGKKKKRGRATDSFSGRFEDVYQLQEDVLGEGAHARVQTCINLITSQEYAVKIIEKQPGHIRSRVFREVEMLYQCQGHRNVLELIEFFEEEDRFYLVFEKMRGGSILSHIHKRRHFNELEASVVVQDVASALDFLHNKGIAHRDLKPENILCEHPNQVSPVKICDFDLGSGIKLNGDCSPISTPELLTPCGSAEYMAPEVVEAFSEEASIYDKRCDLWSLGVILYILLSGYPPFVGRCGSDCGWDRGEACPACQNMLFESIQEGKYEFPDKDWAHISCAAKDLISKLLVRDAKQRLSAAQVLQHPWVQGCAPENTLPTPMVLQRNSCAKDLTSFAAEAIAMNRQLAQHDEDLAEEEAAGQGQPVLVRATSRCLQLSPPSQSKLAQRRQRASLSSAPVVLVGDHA

MV4-11 [25] = test: Induction of cell cycle arrest in human MV4-11 cells assessed as accumulation at S phase at 20 uM after 24 hrs by FITC propidium iodide staining based flow cytometry (reference value: 16.7%); type: functional
MV4-11 [26] = test: Growth inhibition of human MV4-11 cells after 72 hrs by resazurin assay; type: functional; conditions: MV4-11, 72 h
[27] = molecular target: T1, MAP kinase-interacting serine/threonine-protein kinase 1; test: Inhibition of Mnk1 in human MV4-11 cells assessed as reduction in eIF4E Ser209 phosphorylation at 20 uM after 24 hrs by Western blotting method; type: cell-based; outline: as §2
Target sequence in this assay (Q9BUB5 whole entry, looked up): as the sequence (Q9BUB5 whole entry) above

In the case of COCCCNC(=O)c1sc2ncnc(Nc3cc(C)cn(C)c3=O)c2c1C, the Activity (MV4-11 [1]) is reported as “Active”, the Activity (MV4-11 [2]) is reported as 4.52% and the inhibition [3] is reported as “inactive”. The inhibition [4] was 31%, the inhibition [5] was “inactive” and the inhibition [6] was “inactive”. The inhibition [7] was “inactive”, the Activity (MV4-11 [8]) was 0.1% and the Activity (MV4-11 [9]) was 6%. The Activity (MV4-11 [10]) was 6.9%, the Activity (MV4-11 [11]) was 11.4% and the Activity (MV4-11 [12]) was “Active”. The inhibition (Homo sapiens) was “inactive”, the Activity (MV4-11 [13]) was 12.5% and the Activity (MV4-11 [14]) was “inactive”. The Activity (MV4-11 [15]) was “Active”, the inhibition [16] was “inactive” and the Activity (MV4-11 [17]) was “inactive”. For the same molecule, the Activity (MV4-11 [18]) was 72.5%, the Activity (MV4-11 [19]) was 83.96% and the inhibition [20] was “inactive”. The Ki [21] was 5 µM, the inhibition [22] was “inactive” and the Activity (MV4-11 [23]) was “inactive”. For the same molecule, the Ki [24] was 2.63 µM, the Activity (MV4-11 [25]) was 8.1% and the GI50 (MV4-11 [26]) was 5.73 µM. The inhibition [27] was “Active”.
